Here are results for seven compounds from ChEMBL document CHEMBL4406884, “An anthrone-based Kv7.2/7.3 channel blocker with improved properties for the investigation of psychiatric and neurodegenerative disorders” (Bioorg Med Chem Lett, 2019).

Converted amounts (≈) assume the structure as drawn.

Data set [1] has as its target Potassium voltage-gated channel subfamily KQT member 2 (Homo sapiens, UniProt O43526). The data set is described as follows: Inhibition of Kv7.2 in human HEK293 cells incubated for 1 hr by thallium flux assay. The class given is cell-based. In outline:
(§1)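 HEK-293 cells stably expressing KCNQ2 or hERG were plated overnight, then loaded with Thallos AM dye for 1 h at 22 °C. Compounds (10-point, 3-fold dilutions) were added for 5 min, then Tl₂SO₄/K-gluconate stimulus, read at 1 Hz. F/F0 was vehicle-subtracted and initial slopes fit to a four-parameter logistic. Triplicate wells; mean of three independent experiments.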

Data set [2] deals with T1, CYP3A4 (Homo sapiens, UniProt P08684). The data set is described as follows: Inhibition of CYP3A4 (unknown origin) at 50 uM using DBOMF as substrate measured for each min for 6 mins by fluorescence based assay relative to control. The class given is ADME. As to conditions: probe DBOMF; call rule not given here.
T1 sequence (P08684 whole entry): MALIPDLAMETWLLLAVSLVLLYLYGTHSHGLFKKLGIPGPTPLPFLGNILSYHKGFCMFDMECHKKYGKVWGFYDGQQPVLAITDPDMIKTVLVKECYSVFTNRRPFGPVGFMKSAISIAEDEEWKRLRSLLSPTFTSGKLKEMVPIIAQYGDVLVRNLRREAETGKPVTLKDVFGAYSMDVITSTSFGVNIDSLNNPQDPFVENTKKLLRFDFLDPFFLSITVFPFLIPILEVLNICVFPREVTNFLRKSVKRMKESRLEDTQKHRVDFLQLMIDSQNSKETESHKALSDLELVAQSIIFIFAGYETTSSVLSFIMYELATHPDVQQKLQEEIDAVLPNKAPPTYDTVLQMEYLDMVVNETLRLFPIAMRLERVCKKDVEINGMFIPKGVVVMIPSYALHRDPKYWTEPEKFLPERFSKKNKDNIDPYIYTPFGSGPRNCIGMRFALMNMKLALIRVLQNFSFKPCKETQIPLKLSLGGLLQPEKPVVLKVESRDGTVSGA
Data set [3] concerns the target Voltage-gated potassium channel, KQT; KCNQ2(Kv7.2)/KCNQ3(Kv7.3) (Homo sapiens) (UniProt O43526+O43525). Kind of data set: Inhibition of Kv7.2/7.3 in human tsA201 cells assessed as effect on channel currents at -60 mV holding potential at 1.5 uM by whole cell patch clamp assay relative to control. Type of data set: cell-based.
Data set [4] addresses Voltage-gated inwardly rectifying potassium channel KCNH2 (Homo sapiens, UniProt Q12809). The data set is described as follows: Inhibition of ERG in human HEK293 cells incubated for 1 hr by thallium flux assay. The class given is cell-based. In outline: as §1
Data set [5] is described as follows: Stability in 1:1 MeCN:0.2N aq. HCl assessed as percent remaining at 0.3 mM and 60 degC incubated for 24 hrs by LC/MS analysis. The class given is physicochemical. The following applies: for remaining at 24 h, 300 µM: 1:1 MeCN:0.2N aq. HCl, read-out: Stability. In outline:
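Compound in 1:1 CH3CN/0.2 N aqueous HCl with furan-2-carboxylic acid (1 eq) as internal standard, heated at 60 °C. Analysed by LC-MS at set time points. Degradation from UV peak area at 254 nm relative to the internal standard.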

Data set [6] deals with T2, Alpha-1A adrenergic receptor (Homo sapiens) (UniProt P35348).
T2 sequence (whole entry): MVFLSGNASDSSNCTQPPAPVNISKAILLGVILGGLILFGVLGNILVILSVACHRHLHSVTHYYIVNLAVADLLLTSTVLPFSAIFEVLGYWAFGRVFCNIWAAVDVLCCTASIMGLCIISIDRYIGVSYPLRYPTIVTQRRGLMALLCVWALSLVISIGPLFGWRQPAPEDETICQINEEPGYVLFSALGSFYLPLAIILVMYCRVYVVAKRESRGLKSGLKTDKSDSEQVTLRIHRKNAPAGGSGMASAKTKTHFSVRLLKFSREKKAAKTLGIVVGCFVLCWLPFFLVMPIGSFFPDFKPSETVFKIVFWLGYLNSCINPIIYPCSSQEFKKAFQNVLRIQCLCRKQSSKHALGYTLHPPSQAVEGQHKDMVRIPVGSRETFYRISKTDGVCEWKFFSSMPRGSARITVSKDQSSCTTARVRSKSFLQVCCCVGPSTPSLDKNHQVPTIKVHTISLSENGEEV
The data set is described as follows: Binding affinity to alpha1A adrenergic receptor (unknown origin) at 10 uM relative to control.

The nature of data set [7]: Kinetic solubility in […] % DMSO/water at 3.2 uM to 100 uM incubated for 18 hrs by spectrometry. The class given is physicochemical. As to conditions: for solubility kinetic at 18 h: […] DMSO/water, read-out: Kinetic_solubility.
Data set [8] concerns the target T3, Alpha-1A adrenergic receptor (Homo sapiens, UniProt P35348).
T3 sequence (P35348 whole entry): T2 sequence (whole entry)
The data set is described as follows: Inhibition of alpha1A adrenergic receptor (unknown origin).

Data set [9] has as its target Adrenergic receptor alpha-1 (Homo sapiens) (UniProt P35348+P25100+P35368). Kind of data set: Binding affinity to alpha1 adrenergic receptor (unknown origin) at 10 uM relative to control. The class given is protein assay.
Data set [10] in a line: Metabolic stability in human liver microsomes assessed as percent remaining […] incubated for 1 hr by LC/MS analysis. Type of data set: ADME, Microsome. The method in brief: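 Compound at 10 μM final (from 1 mM DMSO stock) pre-incubated 5 min at 37 °C with NADPH regenerating system in phosphate buffer pH 7.4. Started with human liver microsomes (0.5 mg/mL protein). After 1 h, triplicate aliquots quenched in cold acetonitrile with internal standard. Percent remaining by LC-MS/MS peak-area ratio to internal standard.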
(In general: Microsomes from liver hold many membrane-bound enzymes, among them those of drug oxidation.)

Data set [11] deals with HEK293. The data set is described as follows: Cytotoxicity against human HEK293 cells assessed as reduction in cell viability incubated for 18 hrs by celltiter-glo assay. The following applies: hek293, 18 h. In general terms: Cellular ATP, detected with luciferase, serves as a proxy for viable cell number.
Data set [12] concerns the target T1, CYP3A4. The data set is described as follows: Inhibition of CYP3A4 (unknown origin) at 10 uM using DBOMF as substrate measured for each min for 6 mins by fluorescence based assay relative to control. The class given is ADME. The following applies: probe DBOMF. In outline:
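Vivid CYP3A4 Green assay in PBS pH 7.2 with NADP+ regeneration system. Final levels: 5 nM CYP3A4, 2 μM DBOMF substrate, 100 μM NADP+, 10 μM compound. Fluorescence (ex 490/em 520 nm) read every minute for 6 min, four wells per compound.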

The test system of data set [13] is HepG2. The data set is described as follows: Cytotoxicity against human HepG2 cells assessed as reduction in cell viability incubated for 18 hrs by celltiter-glo assay. The following applies: hepg2, 18 h.
Data set [14] has as its target T4, D(3) dopamine receptor (Homo sapiens, UniProt P35462). The data set is described as follows: Binding affinity to D3 receptor (unknown origin) at 10 uM relative to control.
Data set [15] deals with T4, D(3) dopamine receptor. The data set is described as follows: Inhibition of D3 receptor (unknown origin).

Chain of Voltage-gated inwardly rectifying potassium channel KCNH2 (Q12809 whole entry): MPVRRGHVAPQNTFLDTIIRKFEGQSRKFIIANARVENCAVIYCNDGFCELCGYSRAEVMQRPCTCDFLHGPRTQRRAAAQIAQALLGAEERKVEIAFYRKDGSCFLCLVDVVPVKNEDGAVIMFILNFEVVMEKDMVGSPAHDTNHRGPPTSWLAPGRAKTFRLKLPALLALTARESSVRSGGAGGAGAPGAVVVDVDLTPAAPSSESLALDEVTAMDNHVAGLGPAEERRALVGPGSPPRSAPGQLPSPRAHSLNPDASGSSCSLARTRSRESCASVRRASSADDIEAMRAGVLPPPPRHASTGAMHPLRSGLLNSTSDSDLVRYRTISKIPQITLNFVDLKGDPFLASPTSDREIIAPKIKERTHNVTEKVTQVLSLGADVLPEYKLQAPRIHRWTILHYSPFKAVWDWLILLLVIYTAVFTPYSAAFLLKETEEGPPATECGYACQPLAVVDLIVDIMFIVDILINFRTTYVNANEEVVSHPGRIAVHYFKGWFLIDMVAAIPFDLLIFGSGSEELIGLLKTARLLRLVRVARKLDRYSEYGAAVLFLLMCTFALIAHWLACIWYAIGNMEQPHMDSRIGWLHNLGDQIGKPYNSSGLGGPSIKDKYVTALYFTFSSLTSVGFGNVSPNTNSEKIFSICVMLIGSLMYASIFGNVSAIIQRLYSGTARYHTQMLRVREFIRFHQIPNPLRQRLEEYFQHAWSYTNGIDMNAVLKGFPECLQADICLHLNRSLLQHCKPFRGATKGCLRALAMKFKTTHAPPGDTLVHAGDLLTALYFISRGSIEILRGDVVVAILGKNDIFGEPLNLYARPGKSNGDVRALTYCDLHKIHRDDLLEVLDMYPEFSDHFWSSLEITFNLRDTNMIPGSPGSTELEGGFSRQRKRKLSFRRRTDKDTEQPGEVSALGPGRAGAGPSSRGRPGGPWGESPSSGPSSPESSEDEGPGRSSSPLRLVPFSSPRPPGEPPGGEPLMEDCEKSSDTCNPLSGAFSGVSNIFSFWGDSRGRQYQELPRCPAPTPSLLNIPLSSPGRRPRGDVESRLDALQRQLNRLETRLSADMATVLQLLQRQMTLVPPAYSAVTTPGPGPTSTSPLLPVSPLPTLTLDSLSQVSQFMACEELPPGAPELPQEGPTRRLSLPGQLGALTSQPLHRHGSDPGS
Chain of Potassium voltage-gated channel subfamily KQT member 2 (O43526 whole entry): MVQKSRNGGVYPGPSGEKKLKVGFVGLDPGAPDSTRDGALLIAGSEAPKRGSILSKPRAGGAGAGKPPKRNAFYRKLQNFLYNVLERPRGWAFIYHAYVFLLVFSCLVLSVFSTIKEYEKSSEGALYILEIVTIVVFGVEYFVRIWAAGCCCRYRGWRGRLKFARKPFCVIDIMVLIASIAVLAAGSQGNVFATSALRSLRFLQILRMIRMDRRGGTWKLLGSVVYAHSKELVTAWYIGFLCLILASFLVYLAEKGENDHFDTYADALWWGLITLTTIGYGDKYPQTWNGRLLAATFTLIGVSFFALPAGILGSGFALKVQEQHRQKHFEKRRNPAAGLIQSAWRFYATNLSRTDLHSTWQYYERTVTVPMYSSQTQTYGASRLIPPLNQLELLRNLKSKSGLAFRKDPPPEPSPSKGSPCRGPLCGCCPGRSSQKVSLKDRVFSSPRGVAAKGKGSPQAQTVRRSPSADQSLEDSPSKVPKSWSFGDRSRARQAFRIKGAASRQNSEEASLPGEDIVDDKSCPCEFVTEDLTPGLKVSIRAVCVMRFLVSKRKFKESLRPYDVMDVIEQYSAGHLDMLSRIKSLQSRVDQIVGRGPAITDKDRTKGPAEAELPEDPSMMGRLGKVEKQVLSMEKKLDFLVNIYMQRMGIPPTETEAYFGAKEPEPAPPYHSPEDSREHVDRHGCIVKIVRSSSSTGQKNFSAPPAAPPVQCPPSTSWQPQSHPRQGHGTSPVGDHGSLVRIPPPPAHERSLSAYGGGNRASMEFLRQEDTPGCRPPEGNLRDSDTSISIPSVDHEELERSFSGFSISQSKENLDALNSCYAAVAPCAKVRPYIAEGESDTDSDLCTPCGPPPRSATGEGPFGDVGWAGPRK
T4 sequence (P35462 whole entry): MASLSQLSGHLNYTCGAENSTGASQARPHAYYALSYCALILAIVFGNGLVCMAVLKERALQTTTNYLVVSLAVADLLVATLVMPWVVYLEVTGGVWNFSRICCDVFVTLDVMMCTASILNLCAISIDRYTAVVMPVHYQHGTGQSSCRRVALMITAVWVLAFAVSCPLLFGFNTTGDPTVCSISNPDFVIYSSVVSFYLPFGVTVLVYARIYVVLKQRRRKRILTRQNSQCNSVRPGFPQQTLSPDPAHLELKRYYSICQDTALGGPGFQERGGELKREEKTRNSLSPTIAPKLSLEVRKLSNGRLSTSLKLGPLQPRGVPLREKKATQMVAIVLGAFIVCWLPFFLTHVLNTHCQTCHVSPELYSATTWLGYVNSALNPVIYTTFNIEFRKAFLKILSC
Chain of Adrenergic receptor alpha-1 (Homo sapiens) (P25100 whole entry, looked up, one chain of several): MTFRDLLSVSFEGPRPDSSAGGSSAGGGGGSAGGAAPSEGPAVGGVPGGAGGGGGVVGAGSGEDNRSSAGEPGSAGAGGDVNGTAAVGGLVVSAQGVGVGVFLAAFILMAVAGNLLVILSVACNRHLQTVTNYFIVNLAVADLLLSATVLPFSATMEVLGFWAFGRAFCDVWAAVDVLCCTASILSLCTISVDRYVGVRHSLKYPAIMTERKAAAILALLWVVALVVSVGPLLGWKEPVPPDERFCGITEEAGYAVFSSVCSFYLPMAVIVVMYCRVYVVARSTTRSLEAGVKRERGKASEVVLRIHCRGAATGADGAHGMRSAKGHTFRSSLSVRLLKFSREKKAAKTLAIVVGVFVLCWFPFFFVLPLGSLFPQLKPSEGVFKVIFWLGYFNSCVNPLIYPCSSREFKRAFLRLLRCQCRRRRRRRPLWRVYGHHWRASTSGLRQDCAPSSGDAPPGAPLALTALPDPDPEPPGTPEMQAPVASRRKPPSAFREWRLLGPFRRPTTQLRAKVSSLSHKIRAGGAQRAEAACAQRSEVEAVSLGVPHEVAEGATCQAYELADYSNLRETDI
Chain of Adrenergic receptor alpha-1 (Homo sapiens) (P35368 whole entry, looked up, one chain of several): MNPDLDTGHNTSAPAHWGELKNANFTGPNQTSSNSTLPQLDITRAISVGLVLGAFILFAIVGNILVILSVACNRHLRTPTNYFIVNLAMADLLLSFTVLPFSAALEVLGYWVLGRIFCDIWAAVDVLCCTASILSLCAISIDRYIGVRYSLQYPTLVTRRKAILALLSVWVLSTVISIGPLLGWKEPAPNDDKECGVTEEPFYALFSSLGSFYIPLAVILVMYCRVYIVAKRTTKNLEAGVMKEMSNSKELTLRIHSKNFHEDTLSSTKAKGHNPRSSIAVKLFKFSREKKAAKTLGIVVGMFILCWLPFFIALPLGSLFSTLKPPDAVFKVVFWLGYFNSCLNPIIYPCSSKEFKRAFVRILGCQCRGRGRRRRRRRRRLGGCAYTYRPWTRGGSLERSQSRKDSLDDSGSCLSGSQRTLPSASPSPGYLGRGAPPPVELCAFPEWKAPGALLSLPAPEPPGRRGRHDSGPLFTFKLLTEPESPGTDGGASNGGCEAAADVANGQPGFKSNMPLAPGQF

As for `Cc1cc(CC2(Cc3ccnc(C)c3)c3ccccc3C(=O)c3ccccc32)ccn1`, the IC50 (usually the concentration that inhibits the measured activity by half) in [1] is 0.54 µM; in data set [4], “Not Active”. The inhibition (in general, how much of the control response was suppressed) at 0.1 h, 50 µM in data set [2] came out at 92%. In data set [3], the inhibition was found to be 33%.

Take `O=C1c2ccccc2C(Cc2c(F)cncc2F)(Cc2c(F)cncc2F)c2ccccc21`: the IC50 in data set [1] came out at 0.2 µM. Besides, the inhibition at 0.1 h, 50 µM in data set [2] amounted to 97%. Moreover, in data set [3], the inhibition came out at 65%. The remaining at 24 h, 300 µM in data set [5] was above 99%.

The compound `O=C1c2ccccc2C(Cc2ccnc(F)c2)(Cc2ccnc(F)c2)c2ccccc21` showed an IC50 in data set [1] of 0.048 µM. In addition, the Activity in data set [6] and in data set [9] was above 30% throughout. In addition, the solubility kinetic at 18 h in data set [7] was found to be 27 µM (≈ 11.1 µg/mL). Further, in [8], the Ki (as a rule, the equilibrium dissociation constant of an inhibitor or competing ligand from its target) is 1.1 to 3.1 µM. Also, the inhibition at 0.1 h, 50 µM in data set [2] is 82%. Also, the Stability is listed as 97% in data set [10] and 83% in data set [5] (buffer, 24 h, 300 µM). For the same compound, the CC50 (commonly the concentration that lowers cell viability or growth by half) in data set [11] worked out at 77 µM; in data set [13], 132 µM. In data set [3], the inhibition was 31%. The same compound yielded an inhibition at 0.1 h, 10 µM in data set [12] of 79%.

With `O=C1c2ccccc2C(Cc2ccnnc2)(Cc2ccnnc2)c2ccccc21`, the IC50 in data set [1] was 10 µM; in data set [4] it was “Not Active”. The same compound gave an inhibition at 0.1 h, 50 µM in data set [2] of 28%. Further, the inhibition in data set [3] turned out to be 12%.

As to `O=C1c2ccccc2C(Cc2ccnnc2)(Cc2c(F)cncc2F)c2ccccc21`, the midpoint of inhibition in data set [1], the IC50, lay at 0.16 µM. The compound also had a Kinetic_solubility in [7] (buffer, 18 h, 3.2 µM) of 27 µM. For the same compound, the Activity in data set [14] and in [9] was above 30% each time. Also, the Stability in data set [10] is listed as 84%. The CC50 in [11] and in data set [13] was above 150 µM in each case. Further, the inhibition in data set [3] is 73%. Besides, the remaining at 24 h, 300 µM in [5] is above 99%. In data set [12], the inhibition at 0.1 h, 10 µM came out at 90%. The compound also displayed a Ki in [15] above 10 µM.

Regarding `O=C1c2ccccc2C(Cc2ccnc(C(F)(F)F)c2)(Cc2ccnc(C(F)(F)F)c2)c2ccccc21`, the IC50 in [1] was 5.6 µM; in [4], “Not Active”. Further, the inhibition at 0.1 h, 50 µM in data set [2] was found to be 95%. Also, in [3], the inhibition was 6%.

`O=C1c2ccccc2C(Cc2ccncc2)(Cc2ccncc2)c2ccccc21` yielded an IC50 in data set [1] of 0.055 µM. Besides, in [7], the solubility kinetic at 18 h amounted to 27 µM (≈ 10.2 µg/mL). In addition, in data set [3], the inhibition stood at 81%.
